Data: ChEMBL document CHEMBL1128711, “Calcium entry blockers and activators: conformational and structural determinants of dihydropyrimidine calcium channel modulators” (J Med Chem, 1995)

Tests used:
Oryctolagus cuniculus [1] = species on record: Oryctolagus cuniculus; experiment: In vitro contraction of rabbit aorta strips.; format: functional, organism-based
Procedure, shortened: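 Rabbit aortic strips first contracted with 110 mM KCl to check viability and set maximal force. After washout and full relaxation, strips were equilibrated in 10 mM KCl, then given cumulative concentrations of test compound. EC50 is the concentration giving 50% of the prior 110 mM KCl maximal force.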

Oryctolagus cuniculus [2] = species on record: Oryctolagus cuniculus; experiment: In vitro inhibition of potassium-induced contractions in rabbit aorta strips.; format: functional, organism-based
Procedure, shortened: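 Rabbit aortic strips contracted with 110 mM KCl (equimolar replacement of NaCl), then exposed to cumulative concentrations of test compound.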

SMILES | EC50 (Oryctolagus cuniculus [1]; Oryctolagus cuniculus, Aorta) [µM] | IC50 (Oryctolagus cuniculus [2]; Oryctolagus cuniculus, Aorta) [µM] | EC50 (Oryctolagus cuniculus [1]) [µM] | IC50 (Oryctolagus cuniculus [2]) [µM]
CSC1=NC(c2ccccc2SC)C2=C(O)OCC2=N1 (stereo not given) | > 30 | > 30 | – | –
CSC1=NC(c2cccc([N+](=O)[O-])c2SC)C2=C(O)OCC2=N1 (stereo not given) | > 30 | > 30 | – | –
COC(=O)C1=C(C)N=C(SC)N[C@@H]1c1ccccc1SC | > 30 | 2.27 | – | –
COC(=O)C1=C(C)N=C(SC)NC1c1cc([N+](=O)[O-])ccc1SC (stereo not given) | > 30 | 20 | – | –
CSC1=NC2/C(=C(/O)OCCCCCSc3c2cccc3[N+](=O)[O-])C(C)=N1 (stereo not given) | > 30 | 0.036 | – | –
CSC1=NC(c2cccc([N+](=O)[O-])c2)C2=C(O)OCC2=N1 (stereo not given) | > 30 | > 30 | – | –
CSC1=NC(c2cc([N+](=O)[O-])ccc2SC)C2=C(O)OCC2=N1 (stereo not given) | > 30 | > 30 | – | –
CSC1=NC2/C(=C(/O)OCCCCCSc3ccc([N+](=O)[O-])cc32)C(C)=N1 (stereo not given) | 2.9 | 26 | – | –
COC(=O)C1=C(C)N=C(SC)NC1c1ccccc1SC (stereo not given) | > 30 | 20.6 | – | –
COC(=O)C1=C(C)N=C(SC)NC1c1cccc([N+](=O)[O-])c1SC (stereo not given) | > 30 | – | – | –
COC(=O)C1=C(C)N=C(SC)NC1c1cccc([N+](=O)[O-])c1 (stereo not given) | > 30 | 2.5 | – | –
CO/C(O)=C1\C(C)=NC(C)=C([N+](=O)[O-])[C@H]1c1ccccc1C(F)(F)F | 0.046 | 17.1 | – | –
COC(=O)C1=C(C)N=C(SC)N[C@H]1c1ccccc1SC | 3.55 | > 30 | – | –
CCCCSc1ccccc1C1N=C(SC)NC2=C1C(=O)OC2 (stereo not given) | 17.3 | > 30 | – | –
CSC1=NC2/C(=C(/O)OCCCCCSc3ccccc32)C(C)=N1 (stereo in doubt; 15b) | – | – | 0.82 | 3.9
CSC1=NC2/C(=C(/O)OCCCCCSc3ccccc32)C(C)=N1 (stereo in doubt; 15b-A) | – | – | > 30 | 0.1
CSC1=NC2/C(=C(/O)OCCCCCSc3ccccc32)C(C)=N1 (stereo in doubt; 15b-B) | – | – | 0.59 | > 30
COC(=O)C1=C(C)NC(C)=C(C(=O)OC)C1c1ccccc1[N+](=O)[O-] [NIFEDIPINE] | > 30 | 0.019 | – | –
